Laboratory results published in ChEMBL document CHEMBL2046414, “Design and optimization of novel (2S,4S,5S)-5-amino-6-(2,2-dimethyl-5-oxo-4-phenylpiperazin-1-yl)-4-hydroxy-2-isopropylhexanamides as renin inhibitors” (Bioorg Med Chem Lett, 2012).
Residue numbers refer to the chain shown, from its start.

Columns and labels:
[1] = molecular target: T1, Renin (Homo sapiens, UniProt P00797); assay: Inhibition of human purified renin
T1 sequence (P00797 whole entry): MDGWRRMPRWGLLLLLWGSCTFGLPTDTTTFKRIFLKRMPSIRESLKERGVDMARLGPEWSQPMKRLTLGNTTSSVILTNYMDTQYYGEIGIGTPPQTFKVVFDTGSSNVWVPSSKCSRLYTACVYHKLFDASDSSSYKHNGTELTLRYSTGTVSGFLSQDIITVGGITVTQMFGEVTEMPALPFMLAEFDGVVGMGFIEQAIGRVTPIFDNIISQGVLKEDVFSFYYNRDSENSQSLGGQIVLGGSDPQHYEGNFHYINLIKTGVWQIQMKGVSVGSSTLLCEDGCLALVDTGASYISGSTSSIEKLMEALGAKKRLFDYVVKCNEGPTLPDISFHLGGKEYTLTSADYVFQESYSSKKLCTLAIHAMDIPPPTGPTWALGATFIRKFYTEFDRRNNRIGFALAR

[2] = molecular target: T2, Renin (Macaca fascicularis, UniProt Q6DLS0); assay: Inhibition of renin in cynomolgus monkey plasma
T2 sequence (Q6DLS0 whole entry): T1 sequence (P00797 whole entry) with T68A, I214L, S235A

[3] = Metabolic stability in cynomolgus monkey liver microsomes assessed as compound remaining at 1 uM incubated with NADPH generating system measured after 30 mins; format: ADME, Macaca fascicularis, Microsome; details: read-out: Stability
Summary of the method: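 Monkey liver microsome stability, high-throughput in-house format: compound incubated at […] with an NADPH-generating system and 0.5 mg/mL microsomal protein at 37 °C.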

[4] = Volume of distribution at steady state in cynomolgus monkey at 1 mg/kg, iv; format: ADME, organism-based, Macaca fascicularis; parameters: dose 1 mg/kg, route intravenous; details: in vivo, read-out: Vdss
[5] = AUC (0 to 24 hrs) in cynomolgus monkey at 10 mg/kg, po; details: plasma
[6] = Cmax in cynomolgus monkey at 10 mg/kg, po; format: ADME, organism-based, Macaca fascicularis; parameters: dose 10 mg/kg, route oral; details: in vivo
[7] = Clearance in cynomolgus monkey at 1 mg/kg, iv; format: ADME, organism-based, Macaca fascicularis; parameters: dose 1 mg/kg, route intravenous; details: in vivo
[8] = Oral bioavailability in cynomolgus monkey at 10 mg/kg; format: ADME, organism-based, Macaca fascicularis; details: in vivo
[9] = Half life in cynomolgus monkey at 1 mg/kg, iv; format: ADME, organism-based, Macaca fascicularis; parameters: dose 1 mg/kg, route intravenous; details: in vivo

Row | IC50 [1] [nM] | IC50 [2] [nM] | Compound | other results
1 | 1.4 | 6.4 | COCOc1ccccc1N1CC(C)(C)N(C[C@H](N)[C@@H](O)C[C@H](C(=O)NCC(C)(C)C(N)=O)C(C)C)CC1=O | –
2 | 1.2 | 5.3 | COCCCOc1ccccc1N1CC(C)(C)N(C[C@H](N)[C@@H](O)C[C@H](C(=O)NCC(C)(C)C(N)=O)C(C)C)CC1=O | –
3 | 1.7 | 9.8 | COCCOc1ccccc1N1CC(C)(C)N(C[C@H](N)[C@@H](O)C[C@H](C(=O)NCC(C)(C)C(N)=O)C(C)C)CC1=O | –
4 | 1.9 | 19 | COc1ccccc1N1CC(C)(C)N(C[C@H](N)[C@@H](O)C[C@H](C(=O)NCC(C)(C)C(N)=O)C(C)C)CC1=O | –
5 | 3.1 | 49 | CC(C)[C@H](C[C@H](O)[C@@H](N)CN1CC(=O)N(c2ccccc2)CC1(C)C)C(=O)NCC(C)(C)C(N)=O | –
6 | 2.2 | 30 | CC(C)[C@H](C[C@H](O)[C@@H](N)CN1CC(=O)N(c2ccccc2F)CC1(C)C)C(=O)NCC(C)(C)C(N)=O | –
7 | 1.7 | 24 | Cc1ccccc1N1CC(C)(C)N(C[C@H](N)[C@@H](O)C[C@H](C(=O)NCC(C)(C)C(N)=O)C(C)C)CC1=O | –
8 | – | 7 | CC(C)[C@H](C[C@H](O)[C@@H](N)CN1CC(=O)N(c2ccccc2Cl)CC1(C)C)C(=O)NCC(C)(C)C(N)=O | –
9 | 4.2 | 58 | COc1cccc(N2CC(C)(C)N(C[C@H](N)[C@@H](O)C[C@H](C(=O)NCC(C)(C)C(N)=O)C(C)C)CC2=O)c1 | –
10 | 3 | 23 | CC(C)[C@H](C[C@H](O)[C@@H](N)CN1CC(=O)N(c2cccc(F)c2)CC1(C)C)C(=O)NCC(C)(C)C(N)=O | –
11 | 2.1 | 25 | CC(C)[C@H](C[C@H](O)[C@@H](N)CN1CC(=O)N(c2cccc(Cl)c2)CC1(C)C)C(=O)NCC(C)(C)C(N)=O | –
12 | 2 | 11 | CC(C)[C@H](C[C@H](O)[C@@H](N)CN1CC(=O)N(c2cccc(F)c2F)CC1(C)C)C(=O)NCC(C)(C)C(N)=O | –
13 | 2 | 30 | CC(C)[C@H](C[C@H](O)[C@@H](N)CN1CC(=O)N(c2cc(F)ccc2F)CC1(C)C)C(=O)NCC(C)(C)C(N)=O | –
14 | 2.4 | 12 | CC(C)[C@H](C[C@H](O)[C@@H](N)CN1CC(=O)N(c2c(F)cccc2F)CC1(C)C)C(=O)NCC(C)(C)C(N)=O | –
15 | 5.5 | 90 | CC(C)[C@H](C[C@H](O)[C@@H](N)CN1CC(=O)N(c2cc(F)cc(F)c2)CC1(C)C)C(=O)NCC(C)(C)C(N)=O | –
16 | 2.1 | 7 | CC(C)[C@H](C[C@H](O)[C@@H](N)CN1CC(=O)N(c2cc(F)ccc2Cl)CC1(C)C)C(=O)NCC(C)(C)C(N)=O | –
17 | 2.1 | 28 | CC(C)[C@H](C[C@H](O)[C@@H](N)CN1CC(=O)N(c2cc(Cl)ccc2Cl)CC1(C)C)C(=O)NCC(C)(C)C(N)=O | –
18 | 2.4 | 33 | COc1ccc(Cl)c(N2CC(C)(C)N(C[C@H](N)[C@@H](O)C[C@H](C(=O)NCC(C)(C)C(N)=O)C(C)C)CC2=O)c1 | –
19 | 1 | 9 | CCCCNC(=O)[C@@H](C[C@H](O)[C@@H](N)CN1CC(=O)N(c2ccccc2Cl)CC1(C)C)C(C)C | remaining at 0.5 h, 1 µM [3]: 39.2%
20 | 1 | 2 | CC[C@H](C)CNC(=O)[C@@H](C[C@H](O)[C@@H](N)CN1CC(=O)N(c2ccccc2Cl)CC1(C)C)C(C)C | remaining at 0.5 h, 1 µM [3]: 8.4%
21 | 1 | 11 | CC(C)[C@H](C[C@H](O)[C@@H](N)CN1CC(=O)N(c2ccccc2Cl)CC1(C)C)C(=O)NC1CCCCC1 | remaining at 0.5 h, 1 µM [3]: 17.5%
22 | 2 | 25 | CCCCNC(=O)[C@@H](C[C@H](O)[C@@H](N)CN1CC(=O)N(c2cc(F)ccc2Cl)CC1(C)C)C(C)C.O=C(O)/C=C/C(=O)O | remaining at 0.5 h, 1 µM [3]: 52.2%; Vd [4]: 16.3 L/kg; AUC(0-t) at 24 h [5]: 2110 ng·h/mL; Cmax [6]: 576 ng/mL; clearance [7]: 14.7 mL/min/kg; bioavailability [8]: 18.5%; half-life [9]: 10.8 h
23 | 1.4 | 8 | CC[C@H](C)CNC(=O)[C@@H](C[C@H](O)[C@@H](N)CN1CC(=O)N(c2cc(F)ccc2Cl)CC1(C)C)C(C)C | remaining at 0.5 h, 1 µM [3]: 1.9%
24 | 1.9 | 5 | CC(C)[C@H](C[C@H](O)[C@@H](N)CN1CC(=O)N(c2cc(F)ccc2Cl)CC1(C)C)C(=O)NC1CCCCC1 | remaining at 0.5 h, 1 µM [3]: 38%
25 | 370 | 12500 | COCCCOc1ccccc1C1CCN(CC(N)C(O)CC(C(=O)NCC(C)(C)C(N)=O)C(C)C)CC1 (racemic) | –
26 | – | 2800 | COCCCOc1ccccc1N1CCN(CC(N)C(O)CC(C(=O)NCC(C)(C)C(N)=O)C(C)C)CC1=O (racemic) | –
27 | 400 | 3000 | COCCCOc1cccc(N2CCN(CC(N)C(O)CC(C(=O)NCC(C)(C)C(N)=O)C(C)C)CC2=O)c1 (racemic) | –
28 | 3.3 | 10 | COCCCOc1ccccc1N1CC(C)(C)N(CC(N)C(O)CC(C(=O)NCC(C)(C)C(N)=O)C(C)C)CC1=O (racemic) | –
29 | 170 | 875 | COCCCOc1ccccc1N1CCN(CC(N)C(O)CC(C(=O)NCC(C)(C)C(N)=O)C(C)C)C(C)(C)C1=O (racemic) | –
